In ChEMBL document CHEMBL2412955, “Synthesis and antibacterial activities of N-substituted-glycinyl 1H-1,2,3-triazolyl oxazolidinones” (2013):
In brackets after ≈: the same amount, converted by molar mass.

Key:
Format in all cases: functional
Moraxella catarrhalis [1] = assay: Antibacterial activity against Moraxella catarrhalis clinical isolate 125 after 18 hrs by NCCLS agar dilution method; settings: clinical isolate 125, 18 h
Procedure, shortened: (§1)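 NCCLS agar dilution on Mueller-Hinton agar with 5% sheep blood added to support growth. Drug dilutions 0.12–64 µg/ml. Test agents in 80% DMSO in water, linezolid in 40% water in ethanol. Final inoculum 10^7 CFU/ml, 18 h at 35 °C. MIC read as the lowest concentration with no visible growth.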

Moraxella catarrhalis [2] = assay: Antibacterial activity against Moraxella catarrhalis clinical isolate 1 after 18 hrs by NCCLS agar dilution method; settings: clinical isolate 1, 18 h; procedure, shortened: as §1
Enterococcus [3] = assay: Antibacterial activity against vancomycin-susceptible Enterococcus after 18 hrs by NCCLS agar dilution method
Procedure, shortened: (§2)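 Clinical isolates were tested by agar dilution on Mueller-Hinton agar with drug dilutions from 0.12 to 64 µg/ml. Test compounds were dissolved in 80% DMSO in water. Final inoculum was 10^7 CFU/ml, incubated at 35 °C for 18 h. MIC was the lowest concentration inhibiting visible growth.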

Streptococcus pneumoniae [4] = assay: Antibacterial activity against penicillin-resistant Streptococcus pneumoniae after 18 hrs by NCCLS agar dilution method
Procedure, shortened: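 Agar dilution was run on Mueller-Hinton agar supplemented with 5% sheep blood, with drug dilutions from 0.12 to 64 µg/ml. Test compounds were dissolved in 80% DMSO in water. Final inoculum was 10^7 CFU/ml, incubated at 35 °C for 18 h. MIC was the lowest concentration preventing visible growth.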

Haemophilus influenzae = assay: Antibacterial activity against Haemophilus influenzae ATCC 49247 after 18 hrs by NCCLS agar dilution method; settings: ATCC 49247, 18 h; procedure, shortened: as §1
Escherichia coli = assay: Antibacterial activity against Escherichia coli ATCC 25922 after 18 hrs by NCCLS agar dilution method; settings: ATCC 25922, 18 h
Procedure, shortened: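 Agar dilution per NCCLS on Mueller-Hinton agar, drug dilutions 0.12–64 µg/ml. Linezolid dissolved in 40% water in ethanol, vancomycin in water, test agents in 80% DMSO in water. Inoculum 10^7 CFU/ml (final), incubated 35 °C for 18 h. MIC is the lowest concentration preventing visible growth.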

Moraxella catarrhalis [5] = assay: Antibacterial activity against Moraxella catarrhalis clinical isolate 112 after 18 hrs by NCCLS agar dilution method; settings: clinical isolate 112, 18 h; procedure, shortened: as §1
Staphylococcus [6] = assay: Antibacterial activity against methicillin-resistant coagulase-negative Staphylococcus after 18 hrs by NCCLS agar dilution method; procedure, shortened: as §2
Moraxella catarrhalis [7] = assay: Antibacterial activity against Moraxella catarrhalis ATCC 8176 after 18 hrs by NCCLS agar dilution method; settings: ATCC 8176, 18 h; procedure, shortened: as §1
Staphylococcus aureus [8] = assay: Antibacterial activity against Staphylococcus aureus ATCC 25923 after 18 hrs by […] in presence of human plasma; settings: ATCC 25923, Plasma
Procedure, shortened: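 To gauge plasma protein binding and/or plasma instability, MIC was determined in Mueller-Hinton broth containing 50% human plasma. Linezolid served as a reference agent. Ratio compares this MIC with the MIC obtained without plasma.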

Moraxella catarrhalis [9] = assay: Antibacterial activity against Moraxella catarrhalis clinical isolate 255 after 18 hrs by NCCLS agar dilution method; settings: clinical isolate 255, 18 h; procedure, shortened: as §1
Moraxella catarrhalis [10] = assay: Antibacterial activity against Moraxella catarrhalis clinical isolate 36 after 18 hrs by NCCLS agar dilution method; settings: clinical isolate 36, 18 h; procedure, shortened: as §1
Moraxella catarrhalis [11] = assay: Antibacterial activity against Moraxella catarrhalis clinical isolate 2824 after 18 hrs by NCCLS agar dilution method; settings: clinical isolate 2824, 18 h; procedure, shortened: as §1
Moraxella catarrhalis [12] = assay: Antibacterial activity against Moraxella catarrhalis clinical isolate 138 after 18 hrs by NCCLS agar dilution method; settings: clinical isolate 138, 18 h; procedure, shortened: as §1
Staphylococcus aureus [13] = assay: Antibacterial activity against Staphylococcus aureus ATCC 25923 after 18 hrs by NCCLS agar dilution method; settings: ATCC 25923, 18 h
Procedure, shortened: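 Plain Mueller-Hinton agar, agar dilution per NCCLS, concentrations 0.12–64 µg/ml. Test agents in 80% DMSO in water, linezolid in 40% water in ethanol, vancomycin in water. Final inoculum 10^7 CFU/ml, 35 °C for 18 h. MIC = lowest concentration inhibiting visible growth.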

Staphylococcus aureus [14] = assay: Antibacterial activity against methicillin-susceptible Staphylococcus aureus after 18 hrs by NCCLS agar dilution method; procedure, shortened: as §2
Moraxella catarrhalis [15] = assay: Antibacterial activity against Moraxella catarrhalis clinical isolate 3447 after 18 hrs by NCCLS agar dilution method; settings: clinical isolate 3447, 18 h; procedure, shortened: as §1
Staphylococcus aureus [16] = assay: Antibacterial activity against methicillin-resistant Staphylococcus aureus after 18 hrs by NCCLS agar dilution method; procedure, shortened: as §2
Staphylococcus [17] = assay: Antibacterial activity against methicillin-susceptible coagulase-negative Staphylococcus after 18 hrs by NCCLS agar dilution method; procedure, shortened: as §2
Enterococcus [18] = assay: Antibacterial activity against vancomycin-resistant Enterococcus after 18 hrs by NCCLS agar dilution method; procedure, shortened: as §2
Enterococcus [19] = assay: Ratio of PH084 MIC to compound MIC for vancomycin-susceptible Enterococcus
Staphylococcus aureus [20] = assay: Ratio of PH084 MIC to compound MIC for methicillin-susceptible Staphylococcus aureus
Streptococcus pneumoniae [21] = assay: Ratio of PH027 MIC to compound MIC for penicillin-resistant Streptococcus pneumoniae
Enterococcus [22] = assay: Ratio of PH027 MIC to compound MIC for vancomycin-susceptible Enterococcus
Staphylococcus [23] = assay: Ratio of PH027 MIC to compound MIC for methicillin-susceptible coagulase-negative Staphylococcus
Staphylococcus [24] = assay: Ratio of linezolid MIC to compound MIC for methicillin-susceptible coagulase-negative Staphylococcus
Streptococcus pneumoniae [25] = assay: Ratio of PH084 MIC to compound MIC for penicillin-resistant Streptococcus pneumoniae
Staphylococcus aureus [26] = assay: Ratio of linezolid MIC to compound MIC for methicillin-susceptible Staphylococcus aureus
Enterococcus [27] = assay: Ratio of linezolid MIC to compound MIC for vancomycin-susceptible Enterococcus
Moraxella catarrhalis [28] = assay: Ratio of linezolid MIC to compound MIC for Moraxella catarrhalis ATCC 8176
Staphylococcus aureus [29] = assay: Ratio of PH027 MIC to compound MIC for methicillin-susceptible Staphylococcus aureus
Staphylococcus [30] = assay: Ratio of PH084 MIC to compound MIC for methicillin-susceptible coagulase-negative Staphylococcus
Streptococcus pneumoniae [31] = assay: Ratio of linezolid MIC to compound MIC for penicillin-resistant Streptococcus pneumoniae

| SMILES | MIC (Moraxella catarrhalis [1]) | MIC (Moraxella catarrhalis [2]) | MIC (Enterococcus [3]) | MIC (Streptococcus pneumoniae [4]) | MIC (Haemophilus influenzae) | MIC (Escherichia coli) | MIC (Moraxella catarrhalis [5]) | MIC (Staphylococcus [6]) | MIC (Moraxella catarrhalis [7]) | MIC (Staphylococcus aureus [8]) | MIC (Moraxella catarrhalis [9]) | MIC (Moraxella catarrhalis [10]) | MIC (Moraxella catarrhalis [11]) | MIC (Moraxella catarrhalis [12]) | MIC (Staphylococcus aureus [13]) | MIC (Staphylococcus aureus [14]) | MIC (Moraxella catarrhalis [15]) | MIC (Staphylococcus aureus [16]) | MIC (Staphylococcus [17]) | MIC (Enterococcus [18]) | also measured |
| --- | --- | --- | --- | --- | --- | --- | --- | --- | --- | --- | --- | --- | --- | --- | --- | --- | --- | --- | --- | --- | --- |
| Cc1cn(C[C@H]2CN(c3ccc(N4CCN(C(=O)CNC(=O)c5cccnc5)CC4)c(F)c3)C(=O)O2)nn1 | 4 mg/L (≈ 7.65 µM) | > 4 mg/L | 1 mg/L (≈ 1.91 µM) | 0.25 mg/L (≈ 0.478 µM) | 8 mg/L (≈ 15.3 µM) | > 64 mg/L | 4 mg/L (≈ 7.65 µM) | 1 mg/L (≈ 1.91 µM) | 8 mg/L (≈ 15.3 µM) | 4 mg/L | 4 mg/L (≈ 7.65 µM) | > 4 mg/L | 8 mg/L (≈ 15.3 µM) | 4 mg/L (≈ 7.65 µM) | 2 mg/L (≈ 3.83 µM) | 1 mg/L (≈ 1.91 µM) | 8 mg/L (≈ 15.3 µM) | 1 mg/L (≈ 1.91 µM) | 1 mg/L (≈ 1.91 µM) | 1 mg/L (≈ 1.91 µM) |  |
| O=C(NCC(=O)N1CCN(c2ccc(N3C[C@H](Cn4ccnn4)OC3=O)cc2F)CC1)c1cccs1 | 8 mg/L (≈ 15.6 µM) | 8 mg/L (≈ 15.6 µM) | 1 mg/L (≈ 1.95 µM) | 0.5 mg/L (≈ 0.974 µM) | 16 mg/L (≈ 31.2 µM) | > 64 mg/L | 8 mg/L (≈ 15.6 µM) | 0.5 mg/L (≈ 0.974 µM) | 8 mg/L (≈ 15.6 µM) | 8 mg/L | 8 mg/L (≈ 15.6 µM) | 8 mg/L (≈ 15.6 µM) | 8 mg/L (≈ 15.6 µM) | 8 mg/L (≈ 15.6 µM) | 1 mg/L (≈ 1.95 µM) | 0.5 mg/L (≈ 0.974 µM) | 8 mg/L (≈ 15.6 µM) | 0.5 mg/L (≈ 0.974 µM) | 0.5 mg/L (≈ 0.974 µM) | 1 mg/L (≈ 1.95 µM) |  |
| O=C(NCC(=O)N1CCN(c2ccc(N3C[C@H](Cn4ccnn4)OC3=O)cc2F)CC1)c1ccc([N+](=O)[O-])o1 | 1 mg/L (≈ 1.84 µM) | 1 mg/L (≈ 1.84 µM) | 0.25 mg/L (≈ 0.461 µM) | < 0.25 mg/L | 8 mg/L (≈ 14.7 µM) | > 64 mg/L | 1 mg/L (≈ 1.84 µM) | 0.06 mg/L (≈ 0.111 µM) | 1 mg/L (≈ 1.84 µM) | < 0.25 mg/L | 1 mg/L (≈ 1.84 µM) | 1 mg/L (≈ 1.84 µM) | 1 mg/L (≈ 1.84 µM) | 1 mg/L (≈ 1.84 µM) | < 0.25 mg/L | 0.06 mg/L (≈ 0.111 µM) | 1 mg/L (≈ 1.84 µM) | 0.06 mg/L (≈ 0.111 µM) | 0.06 mg/L (≈ 0.111 µM) | 0.25 mg/L (≈ 0.461 µM) | Ratio (Enterococcus [19]): 4; Ratio (Staphylococcus aureus [20]): 4; Ratio (Streptococcus pneumoniae [21]): 4; Ratio (Enterococcus [22]): 4; Ratio (Staphylococcus [23]): 4; Ratio (Staphylococcus [24]): 4; Ratio (Streptococcus pneumoniae [25]): 4; Ratio (Staphylococcus aureus [26]): 4; Ratio (Enterococcus [27]): 4; Ratio (Moraxella catarrhalis [28]): 8; Ratio (Staphylococcus aureus [29]): 4; Ratio (Staphylococcus [30]): 4; Ratio (Streptococcus pneumoniae [31]): 4 |
| Cc1cn(C[C@H]2CN(c3ccc(N4CCN(C(=O)CNC(=O)c5ccc([N+](=O)[O-])o5)CC4)c(F)c3)C(=O)O2)nn1 | 1 mg/L (≈ 1.8 µM) | 1 mg/L (≈ 1.8 µM) | 0.25 mg/L (≈ 0.449 µM) | < 0.25 mg/L | 2 mg/L (≈ 3.59 µM) | 16 mg/L (≈ 28.8 µM) | 1 mg/L (≈ 1.8 µM) | 0.06 mg/L (≈ 0.108 µM) | 0.5 mg/L (≈ 0.898 µM) | < 0.25 mg/L | 1 mg/L (≈ 1.8 µM) | 1 mg/L (≈ 1.8 µM) | 1 mg/L (≈ 1.8 µM) | 1 mg/L (≈ 1.8 µM) | < 0.25 mg/L | 0.06 mg/L (≈ 0.108 µM) | 1 mg/L (≈ 1.8 µM) | 0.06 mg/L (≈ 0.108 µM) | 0.06 mg/L (≈ 0.108 µM) | 0.5 mg/L (≈ 0.898 µM) | Ratio (Enterococcus [19]): 4; Ratio (Staphylococcus aureus [20]): 4; Ratio (Streptococcus pneumoniae [21]): 4; Ratio (Enterococcus [22]): 4; Ratio (Staphylococcus [23]): 4; Ratio (Staphylococcus [24]): 4; Ratio (Streptococcus pneumoniae [25]): 4; Ratio (Staphylococcus aureus [26]): 4; Ratio (Enterococcus [27]): 4; Ratio (Moraxella catarrhalis [28]): 16; Ratio (Staphylococcus aureus [29]): 4; Ratio (Staphylococcus [30]): 4; Ratio (Streptococcus pneumoniae [31]): 4 |
